In brackets after ≈: the same amount, converted by molar mass. Bounds are passed on as bounds.

In test [1] the target is T1, Enoyl-[acyl-carrier-protein] reductase [NADPH] FabI (Staphylococcus aureus, UniProt Q6GI75).
T1 sequence (Q6GI75 whole entry): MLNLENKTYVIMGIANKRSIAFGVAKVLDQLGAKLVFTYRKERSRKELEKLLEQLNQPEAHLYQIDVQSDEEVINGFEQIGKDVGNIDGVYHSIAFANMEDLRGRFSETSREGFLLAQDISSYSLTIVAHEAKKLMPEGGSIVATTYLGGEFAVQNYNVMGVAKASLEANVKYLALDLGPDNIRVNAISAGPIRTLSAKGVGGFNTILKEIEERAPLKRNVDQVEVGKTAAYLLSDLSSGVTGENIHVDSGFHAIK
Put plainly: Evaluated for inhibition of enoyl acyl carrier protein reductase (FabI) in Staphylococcus aureus.

For test [2], the target named is T2, Enoyl-[acyl-carrier-protein] reductase [NADH] FabI (Escherichia coli K-12, UniProt P0AEK4).
T2 sequence (P0AEK4 whole entry): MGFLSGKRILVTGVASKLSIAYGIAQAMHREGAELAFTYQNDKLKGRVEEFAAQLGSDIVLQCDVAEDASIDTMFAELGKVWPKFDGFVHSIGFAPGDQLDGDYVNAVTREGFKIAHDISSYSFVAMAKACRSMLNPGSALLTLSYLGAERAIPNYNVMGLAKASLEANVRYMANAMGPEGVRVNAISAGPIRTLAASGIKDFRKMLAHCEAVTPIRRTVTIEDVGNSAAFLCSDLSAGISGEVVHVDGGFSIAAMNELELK
The experiment in a line: Evaluated for inhibition of enoyl acyl carrier protein reductase (FabI) in Escherichia coli.

The next test deals with Staphylococcus aureus. The experiment in a line: Antibacterial activity against Staphylococcus aureus Oxford. The class given is functional.
Another test concerns Moraxella catarrhalis. Put plainly: Antibacterial activity against Moraxella catarrhalis 1502. Format: functional.
The target in test [3] is T2, Enoyl-[acyl-carrier-protein] reductase [NADH] FabI. Put plainly: Evaluated for inhibition of enoyl acyl carrier protein reductase (FabI) of Escherichia coli in the presence of NADH using crotonoyl CoA as substrate. The procedure, abridged: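 Cloned, overexpressed, purified E. coli FabI (usually 60 nM) in 100 mM NaADA pH 6.5, 4% glycerol, 0.25 mM crotonoyl CoA, 50 µM NADH; inhibitor typically 0.01-10 µM. NADH consumption followed at 340 nm, 20 min, 30 °C; initial velocities from tangent at t = 0 of exponential fit; IC50 from 4-parameter fit, mean ± SD of duplicates.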

Test [4] concerns the target T1, Enoyl-[acyl-carrier-protein] reductase [NADPH] FabI. The experiment in a line: Evaluated for inhibition of enoyl acyl carrier protein reductase (FabI) of Staphylococcus aureus in the presence of NADH using crotonoyl CoA as substrate.

Regarding `COc1ccc(-c2c[nH]c(Cc3ccc(C)cc3)n2)cc1`, the IC50 (usually the point on the concentration scale where inhibition reaches its midpoint) in test [1] is 66.2 µM; in test [2], > 100 µM.
For `Cc1ccc(Cn2cnc(-c3cccc(Cl)c3Cl)c2)cc1`, the IC50 in test [1] was > 10 µM.
For the molecule `c1ccc(-c2ccc(Cn3cnc(-c4ccsc4)c3)cc2)cc1`, the IC50 worked out at 7.66 µM in test [1] and 1.18 µM in test [2].
The like results for `COc1ccc(-c2cn(Cc3ccc(C(F)(F)F)cc3)cn2)cc1` were, in that order, 4.07 µM and 28.3 µM.
For `Cc1ccc(Cc2nc(-c3ccsc3)no2)cc1`, the IC50 in test [1] was 50.7 µM; in test [2] it was > 100 µM.
As for `COc1ccc(-c2cn(Cc3ccccc3)cn2)cc1`, the IC50 was found to be 1.13 µM in test [1] and 5.28 µM in test [2]. Besides, the MIC in the test on Staphylococcus aureus and with Moraxella catarrhalis was 64 µg/mL (≈ 242 µM) in each case.
For the molecule `Cc1ccc(Cc2coc(-c3ccsc3)n2)cc1`, the IC50 in test [1] and in test [2] was > 100 µM throughout.
Take `c1ccc(C[C@@H]2COC(c3ccsc3)=N2)cc1`: the IC50 in test [1] and in test [2] was > 100 µM each time.
In the case of `Cc1ccccc1Cn1cnc(-c2ccsc2)c1`, the IC50 was found to be 36.5 µM in test [1] and 65.4 µM in test [2].
For `Cn1cnc(-c2ccsc2)c1`, in test [1], the IC50 was > 100 µM.
Turning to `O=[N+]([O-])c1cccc(Cn2cnc(-c3ccsc3)c2)c1`, the IC50 in test [1] turned out to be 14.7 µM; in test [2], 26.9 µM.
The like results for `O=C(O)c1cccc(Cn2cnc(-c3ccsc3)c2)c1` were, in that order, > 100 µM and > 100 µM.
The like results for `Cc1ccc(Cc2noc(-c3ccsc3)n2)cc1` were, in that order, 51 µM and > 100 µM.
Regarding `Nc1ccc(Cn2cnc(-c3ccsc3)c2)cc1`, the IC50 was determined as 2.03 µM in test [1] and 5.14 µM in test [2]. The MIC with Staphylococcus aureus and against Moraxella catarrhalis was > 64 µg/mL throughout.
Regarding `c1ccc(C[C@H]2COC(c3ccsc3)=N2)cc1`, the IC50 in test [1] and in test [2] was > 100 µM each time.
`Cc1ccc(Cn2cnc(-c3ccsc3)c2)cc1`: the IC50 in test [1] is 0.25 µM; in test [2], 6.44 µM. The MIC (usually the least concentration at which growth counts as inhibited) was 8 µg/mL (≈ 31.5 µM) in the test on Staphylococcus aureus and 32 µg/mL (≈ 126 µM) against Moraxella catarrhalis.
`FC(F)(F)c1ccc(-c2cn(Cc3ccccc3)cn2)cc1`: in test [1], the IC50 was > 100 µM.
With `Cc1cccc(Cn2cnc(-c3ccsc3)c2)c1`, the IC50 in test [1] is 4.24 µM; in test [2], 12.2 µM. The MIC in the test with Staphylococcus aureus is > 64 µg/mL; against Moraxella catarrhalis, 32 µg/mL (≈ 126 µM).
The like results for `COc1ccc(Cn2cnc(-c3ccsc3)c2)cc1` were, in that order, 1.9 µM, 9.4 µM, 16 µg/mL (≈ 59.2 µM) and 64 µg/mL (≈ 237 µM).
The like results for `COc1ccc(-c2cn(Cc3ccc(C)cc3)cn2)cc1` were, in that order, 0.36 µM, 3.92 µM, 8 µg/mL (≈ 28.7 µM) and 32 µg/mL (≈ 115 µM).
Regarding `Cc1ccc(Cn2cnc(-c3cccs3)c2)cc1`, the IC50 was determined as 13.7 µM in test [3] and 1.24 µM in test [4]. This molecule yielded a minimum inhibitory concentration (MIC) in the test with Staphylococcus aureus of 128 µg/mL (≈ 503 µM).
For the molecule `Oc1cc(Cl)ccc1Oc1ccc(Cl)cc1Cl` [TRICLOSAN], the figures for the MIC with Staphylococcus aureus and in the test on Moraxella catarrhalis were 0.03 µg/mL (≈ 0.104 µM) and 0.06 µg/mL (≈ 0.207 µM), respectively.
